# Measured values gathered from unrelated publications.
SMILES,system,setting,endpoint,result
N=c1c2c(-c3ccccc3)c(-c3ccccc3)n(Cc3ccccc3)c2ncn1[C@H]1CC[C@H](O)CC1,"male cynomolgus monkey, plasma","intravenous, 0.5 mg/kg, single dose",Vd,1.5 L/kg
Cc1ccccc1C(=O)NN=Cc1ccc(O)c(Br)c1,"mouse, plasma","intraperitoneal, 1.6 mg/kg",Tmax,30 min
N=C(N)NCCC[C@@H](NC(=O)[C@@H](N)Cc1ccccc1)C(=O)N[C@@H](Cc1ccccc1)C(=O)N[C@@H](CCCCN)C(N)=O,"human, plasma","subcutaneous, 15 mg, patients",Cmax,886 ng/mL
C[C@]12CC[C@H](n3ccnc3)CC1=CC[C@@H]1[C@@H]2CC[C@]2(C)C(n3cnc4ccccc43)=CC[C@@H]12.Cl.Cl,"male CD-1 mouse, plasma","oral, 10 mg/kg",Tmax,1040 min
C/N=c1\nc(-c2ccccc2)n(-c2ccccc2)s1,Caco-2,"20 µM, 95 min",efflux ratio,0.962
C[C@H]1O[C@@H](O[C@H]2[C@@H](O)C[C@H](O[C@H]3[C@@H](O)C[C@H](O[C@H]4CC[C@@]5(C)[C@H](CC[C@@H]6[C@@H]5C[C@@H](O)[C@]5(C)[C@@H](C7=CC(=O)OC7)CC[C@]65O)C4)O[C@@H]3C)O[C@@H]2C)C[C@H](O)[C@@H]1O,Caco-2,"10 µM, 1 h, pH 7.4",efflux ratio,5.33
CC[C@H](C)[C@H](NC(=O)[C@H](CC(C)C)NC(=O)[C@H](Cc1c[nH]c2ccccc12)NC(=O)[C@H](CCC(N)=O)NC(=O)[C@@H](NC(=O)[C@H](Cc1ccccc1)NC(=O)[C@H](C)NC(=O)[C@H](CCCCNC(=O)COCCOCCNC(=O)COCCOCCNC(=O)CC[C@H](NC(=O)CCCCCCCCCCCCCCCCCCC(=O)O)C(=O)O)NC(=O)[C@H](CCC(N)=O)NC(=O)[C@H](C)NC(=O)[C@@H](NC(=O)[C@H](CCCCN)NC(=O)[C@H](CC(=O)O)NC(=O)[C@H](CC(C)C)NC(=O)C(C)(C)NC(=O)[C@@H](NC(=O)[C@H](CO)NC(=O)[C@H](Cc1ccc(O)cc1)NC(=O)[C@H](CC(=O)O)NC(=O)[C@H](CO)NC(=O)[C@@H](NC(=O)[C@H](Cc1ccccc1)NC(=O)[C@@H](NC(=O)CNC(=O)[C@H](CCC(=O)O)NC(=O)C(C)(C)NC(=O)[C@@H](N)Cc1ccc(O)cc1)[C@@H](C)O)[C@@H](C)O)[C@@H](C)CC)[C@@H](C)CC)C(C)C)C(=O)N[C@@H](C)C(=O)NCC(=O)NCC(=O)N1CCC[C@H]1C(=O)N[C@@H](CO)C(=O)N[C@@H](CO)C(=O)NCC(=O)N[C@@H](C)C(=O)N1CCC[C@H]1C(=O)N1CCC[C@H]1C(=O)N1CCC[C@H]1C(=O)N[C@@H](CO)C(N)=O,"human, plasma","subcutaneous, 5 mg, patients",Cmax,379 ng/mL
COc1ccc2[nH]cc(CCNc3nccc(Nc4cccc5c4ccn5C)n3)c2c1,"mouse, plasma","oral, 28.6 mg/kg",Tmax,15 min
c1cc([C@H]2CC[C@]3(CC2)OO[C@]2(O3)C3CC4CC(C3)CC2C4)ccc1OCCN1CCOCC1,"human, plasma","oral, 400 mg, patients",Cmax,732 ng/mL
CC(=C/C=C/C(C)=C/C(=O)O)/C=C1\CCCc2ccccc21,"human, plasma","oral, 10 mg, single dose, fasted, healthy volunteers",Cmax,55.9 ng/mL
COc1cc2c(c(OC)c1OC)-c1ccc(OC)c(=O)cc1[C@@H](NC(C)=O)CC2,Caco-2,,efflux ratio,24.5
